Test results reported in the array DNA melting data of Ke et al. (doi:10.1101/2024.01.08.574731).

Experiments:
[1] = melting temperature; fluorescence melt of hairpins on a sequencing array, two-state fit, raised by 9.35 °C to match UV melts; settings: sodium 0.088 M
How it was run: (§1)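 Two-state fits, bootstrapped, provided melting temperature and folding enthalpy from Cy3 fluorescence normalised to pre-quench Cy3 and to control constructs. Library hairpins with annealed Cy3 and quencher oligos were imaged on a sequenced MiSeq flow cell in 50 mM Na-HEPES pH 8.0, 25 mM NaCl, at 2.5 °C intervals up to 60 °C. Four replicates were combined with inverse-variance weighting. A 9.35 °C upward shift was applied to fitted temperatures to match UV melts.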

[2] = folding enthalpy; higher = less favourable; fluorescence melt of hairpins on a sequencing array, two-state fit; settings: sodium 0.088 M
How it was run: as §1

## GACTGTGGAAACATAGTC ((((.((....)).))))
[1]
  Tm: 45.2 °C
[2]
  folding enthalpy: -28.5 kcal/mol

## GCGATCGCTCGC ((((....))))
[1]
  Tm: 49.6 °C
[2]
  folding enthalpy: -24.2 kcal/mol

## GATCTTGCGGAAGATC ((((((....))))))
[1]
  Tm: 42.7 °C
[2]
  folding enthalpy: -36 kcal/mol

## GCACTGCGAAAGCGTTGC (((..((....))..)))
[1]
  Tm: 45.3 °C
[2]
  folding enthalpy: -23.6 kcal/mol

## GATCGGGGGCCCGATC ((((((....))))))
[1]
  Tm: 59.7 °C
[2]
  folding enthalpy: -40.1 kcal/mol

## GGCGACGGAAACGTCGTC (.(((((....))))).)
[1]
  Tm: 67.9 °C
[2]
  folding enthalpy: -26.5 kcal/mol

## GATCAATTGTTGATC ((((((...))))))
[1]
  Tm: 41.5 °C
[2]
  folding enthalpy: -30.6 kcal/mol

## GCTCGGCGAAAGCTAAGC (((..((....))..)))
[1]
  Tm: 44.4 °C
[2]
  folding enthalpy: -15.8 kcal/mol

## GTCGTCGAAAGACACGAC ((((((....)))..)))
[1]
  Tm: 48.1 °C
[2]
  folding enthalpy: -16.7 kcal/mol

## GAACCGGGAAACCGGCTC ((.((((....)))).))
[1]
  Tm: 46 °C
[2]
  folding enthalpy: -15.7 kcal/mol

## GCTGCCGAAAGGCTGAGC ((((((....)))..)))
[1]
  Tm: 50.1 °C
[2]
  folding enthalpy: -16.2 kcal/mol

## GATCGGATAACCGATC ((((((....))))))
[1]
  Tm: 56.2 °C
[2]
  folding enthalpy: -35.1 kcal/mol

## GTCGTAGAAATACGAC ((((((....))))))
[1]
  Tm: 56 °C
[2]
  folding enthalpy: -38 kcal/mol

## GGCAGCGGAAACACCGCC (((.(.(....).).)))
[1]
  Tm: 34.9 °C
[2]
  folding enthalpy: -11.1 kcal/mol

## GAAGAAGAAATTCTTC ((((((....))))))
[1]
  Tm: 38.1 °C
[2]
  folding enthalpy: -18.5 kcal/mol

## GATCGGCGCTCCGATC ((((((....))))))
[1]
  Tm: 56.9 °C
[2]
  folding enthalpy: -37.8 kcal/mol

## GTCTGTCGAAAGACGAC (((.(((....))))))
[1]
  Tm: 51.5 °C
[2]
  folding enthalpy: -28.6 kcal/mol

## GAATACGGAAACGTATTC (((((((....)))))))
[1]
  Tm: 55.7 °C
[2]
  folding enthalpy: -36.5 kcal/mol

## GCAACGCGAAAGCGCGGC ((..(((....)))..))
[1]
  Tm: 48.1 °C
[2]
  folding enthalpy: -14.8 kcal/mol

## GAGACGCGAAAGCGACTC (((.(((....))).)))
[1]
  Tm: 66.4 °C
[2]
  folding enthalpy: -24.9 kcal/mol

## GACCTCCCGAAAGGGGTC (((..(((....))))))
[1]
  Tm: 40 °C
[2]
  folding enthalpy: -15.2 kcal/mol

## GATCCACATTTGGATC ((((((....))))))
[1]
  Tm: 50.7 °C
[2]
  folding enthalpy: -36.8 kcal/mol

## GCAGACGGAAACATCTGC (((((.(....).)))))
[1]
  Tm: 44.5 °C
[2]
  folding enthalpy: -29.9 kcal/mol

## GATCGTACTCACGATC ((((((....))))))
[1]
  Tm: 53.9 °C
[2]
  folding enthalpy: -44.5 kcal/mol

## GATCCATTAATGGATC ((((((....))))))
[1]
  Tm: 54.8 °C
[2]
  folding enthalpy: -38.7 kcal/mol

## GCGTGGGGAAACCCGCGC (((.(((....))).)))
[1]
  Tm: 69 °C
[2]
  folding enthalpy: -44.8 kcal/mol

## GTTTTAGGAAACTAAGAC ((.((((....)))).))
[1]
  Tm: 29 °C
[2]
  folding enthalpy: -15.7 kcal/mol

## GCATCCGAAAGGAAGTGC ((((((....)))..)))
[1]
  Tm: 41.3 °C
[2]
  folding enthalpy: -24.3 kcal/mol

## GCAACGACGAAAGTCTGC (((..(((....))))))
[1]
  Tm: 40.5 °C
[2]
  folding enthalpy: -16.6 kcal/mol

## GGGAGATCGAAAGATCCC (((..(((....))))))
[1]
  Tm: 49.8 °C
[2]
  folding enthalpy: -14.5 kcal/mol

## GATCACTGTAGTGATC ((((((....))))))
[1]
  Tm: 60.6 °C
[2]
  folding enthalpy: -39.7 kcal/mol

## GCAGGAACGAAAGTTTGC (((..(((....))))))
[1]
  Tm: 36 °C
[2]
  folding enthalpy: -16.6 kcal/mol

## CGCCCCCGGAAACGGGCG (((..(((....))))))
[1]
  Tm: 54.3 °C
[2]
  folding enthalpy: -13.8 kcal/mol

## GGGAGTGGAAACACTCTC (.(((((....))))).)
[1]
  Tm: 51.7 °C
[2]
  folding enthalpy: -25.1 kcal/mol

## GCAATTCGAAAGAACTGC (((.(((....))).)))
[1]
  Tm: 43.4 °C
[2]
  folding enthalpy: -31.4 kcal/mol

## GCCGGGCGAAAGCAAGGC (((..((....))..)))
[1]
  Tm: 68.5 °C
[2]
  folding enthalpy: -34 kcal/mol

## GCTGCCCGAAAGGGAGC (((.(((....))))))
[1]
  Tm: 57.1 °C
[2]
  folding enthalpy: -23 kcal/mol

## GTGAGCGAAAGCTGACAC ((((((....)))..)))
[1]
  Tm: 41.2 °C
[2]
  folding enthalpy: -16.6 kcal/mol

## GTGAGGGGAAACCCTTGC (..((((....))))..)
[1]
  Tm: 38.7 °C
[2]
  folding enthalpy: -16.4 kcal/mol

## TCGTTGAAAAACGA (((((....)))))
[1]
  Tm: 44.7 °C
[2]
  folding enthalpy: -20.3 kcal/mol

## GTGTACGAAAGTAAACAC ((((((....)))..)))
[1]
  Tm: 42.6 °C
[2]
  folding enthalpy: -25.1 kcal/mol

## GTTCGCGAAAGCGCTAAC ((((((....)))..)))
[1]
  Tm: 25.1 °C
[2]
  folding enthalpy: -9.92 kcal/mol

## GATCCTCTTAAGGATC ((((((....))))))
[1]
  Tm: 52.9 °C
[2]
  folding enthalpy: -42.5 kcal/mol

## GGTTTCGAAAGAAGTACC ((((((....)))..)))
[1]
  Tm: 29.8 °C
[2]
  folding enthalpy: -12.7 kcal/mol

## GATCTAATGATAGATC ((((((....))))))
[1]
  Tm: 36.2 °C
[2]
  folding enthalpy: -20.4 kcal/mol

## GCGGTAACGAAAGTTCGC (((..(((....))))))
[1]
  Tm: 47.4 °C
[2]
  folding enthalpy: -26.7 kcal/mol

## GATCGGACTACCGATC ((((((....))))))
[1]
  Tm: 55.6 °C
[2]
  folding enthalpy: -36.6 kcal/mol

## GTATGGGGAAACCTGTAC (((..((....))..)))
[1]
  Tm: 32.2 °C
[2]
  folding enthalpy: -17.1 kcal/mol

## GGGTTCGAAAGAAACCCC ((((((....)))..)))
[1]
  Tm: 52.5 °C
[2]
  folding enthalpy: -18.5 kcal/mol

## GAATCCGAAAGGATGTTC ((((((....)))..)))
[1]
  Tm: 37.3 °C
[2]
  folding enthalpy: -13.8 kcal/mol

## GCGCACGAAAGTGTTCGC ((((((....)))..)))
[1]
  Tm: 48.2 °C
[2]
  folding enthalpy: -22.1 kcal/mol

## GGGCTTCGAAAGAACCCC (((.(((....))).)))
[1]
  Tm: 47.6 °C
[2]
  folding enthalpy: -20.5 kcal/mol

## GATCCGGAGTCGGATC ((((((....))))))
[1]
  Tm: 55.7 °C
[2]
  folding enthalpy: -36.4 kcal/mol

## GTTCGACGAAAGTCTAAC (((.(((....))).)))
[1]
  Tm: 42.5 °C
[2]
  folding enthalpy: -24.8 kcal/mol

## GTTCTCGAAAGAGAGAAC ((((((....)))..)))
[1]
  Tm: 46.4 °C
[2]
  folding enthalpy: -25.1 kcal/mol

## CGTAGACGGAAACGTACG (((..(((....))))))
[1]
  Tm: 36.9 °C
[2]
  folding enthalpy: -16.7 kcal/mol

## GATTGCGGAAACGTAGTC ((.(.((....)).).))
[1]
  Tm: 29.8 °C
[2]
  folding enthalpy: -11.4 kcal/mol

## GATGGGGCGAAAGCCATC (((..(((....))))))
[1]
  Tm: 38.1 °C
[2]
  folding enthalpy: -12 kcal/mol

## GCGGGGCGAAAGCCGGGC ((..(((....)))..))
[1]
  Tm: 56 °C
[2]
  folding enthalpy: -14.8 kcal/mol

## GCGGTTGACCGC ((((....))))
[1]
  Tm: 63.9 °C
[2]
  folding enthalpy: -24.7 kcal/mol

## GATCCTGCTAAGGATC ((((((....))))))
[1]
  Tm: 63.2 °C
[2]
  folding enthalpy: -46.2 kcal/mol

## GATCCTTATTAGGATC ((((((....))))))
[1]
  Tm: 51.7 °C
[2]
  folding enthalpy: -37.8 kcal/mol

## GCCCAAGAAATTGGGC ((((((....))))))
[1]
  Tm: 63.1 °C
[2]
  folding enthalpy: -33.3 kcal/mol

## GATCCGTCCGCGGATC ((((((....))))))
[1]
  Tm: 61 °C
[2]
  folding enthalpy: -36.7 kcal/mol

## GAGGATGGAAACATCTTC ((.((((....)))).))
[1]
  Tm: 38.1 °C
[2]
  folding enthalpy: -27.1 kcal/mol

## CGACTCGGAAACGAATCG (((.(((....))).)))
[1]
  Tm: 41.9 °C
[2]
  folding enthalpy: -33.6 kcal/mol

## GCCGAGCGAAAGCTTTGC ((..(((....)))..))
[1]
  Tm: 39.1 °C
[2]
  folding enthalpy: -12.6 kcal/mol

## CGGCCGGAAACGGACCCG ((((((....)))..)))
[1]
  Tm: 38.8 °C
[2]
  folding enthalpy: -12.1 kcal/mol

## GATCAGCTAACTGATC ((((((....))))))
[1]
  Tm: 49.7 °C
[2]
  folding enthalpy: -40 kcal/mol
